Values after ≈ are worked out from the molar mass of the structure shown.
What follows are compounds tested on Staphylococcus aureus (assay: Antibacterial activity against Staphylococcus aureus ATCC 6538 after 24 hrs by micro dilution method). Details: ATCC 6538, 24 h.
Format: functional
In short: (§1)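 Microdilution MIC in 96-well plates. Bacterial suspensions adjusted in sterile saline to 1.0 × 10^5 CFU/ml, giving 1.0 × 10^4 cfu per well in LB broth. Compounds tested at up to 1 mg/ml. Plates incubated 24 h. MIC taken as the lowest concentration with no visible growth under a binocular microscope. OD at 655 nm was also read against a blank and the positive control. Streptomycin and ampicillin were the positive controls.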

| Structure (SMILES) | MIC [µM] |
| --- | --- |
| CNc1nnc(Cc2cc(OC)c(OC)cc2S(=O)(=O)N(C)C)o1 | 280 (≈ 99.8 µg/mL) |

The compounds below were run on Enterobacter cloacae (assay: Antibacterial activity against Enterobacter cloacae human isolate after 24 hrs by micro dilution method). Details: not given.
Format: functional
In short: as §1

| Structure (SMILES) | MIC [µM] |
| --- | --- |
| CNc1nnc(Cc2cc(OC)c(OC)cc2S(=O)(=O)N(C)C)o1 | 700 (≈ 249 µg/mL) |

The compounds below were run on Aspergillus niger (assay: Antifungal activity against Aspergillus niger ATCC 6275 after 72 hrs by serial dilution method). Details: ATCC 6275, 72 h.
Format: functional
In short: (§2)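 Modified microdilution MIC. Spores were washed from malt agar cultures with sterile 0.85% saline containing 0.1% Tween 80 and adjusted to about 1.0 × 10^5 per 100 µl well in malt broth. Compounds were dissolved in DMSO (1 mg/ml). Plates incubated 72 h at 28 °C. MIC is the lowest concentration with no visible growth under a binocular microscope. Bifonazole and ketoconazole were the references.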

| Structure (SMILES) | MIC [µM] |
| --- | --- |
| CNc1nnc(Cc2cc(OC)c(OC)cc2S(=O)(=O)N(C)C)o1 | 140 (≈ 49.9 µg/mL) |

The compounds below were run on Aspergillus versicolor (assay: Antifungal activity against Aspergillus versicolor ATCC 11730 after 72 hrs by serial dilution method). Details: ATCC 11730, 72 h.
Format: functional
In short: as §2

| Structure (SMILES) | MIC [µM] |
| --- | --- |
| CNc1nnc(Cc2cc(OC)c(OC)cc2S(=O)(=O)N(C)C)o1 | 140 (≈ 49.9 µg/mL) |

What follows are compounds tested on Escherichia coli (assay: Antibacterial activity against Escherichia coli ATCC 35210 treated for 24 hrs followed by sub-cultivated for 72 hrs by micro dilution method). Details: not given.
Format: functional
In short: (§3)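 2 µl from each well was serially subcultured into 100 µl fresh broth per well and incubated a further 72 h. MBC is the lowest concentration with no visible growth, taken as 99.5% killing of the original inoculum. Streptomycin and ampicillin were the positive controls.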

| Structure (SMILES) | MBC [µM] |
| --- | --- |
| CNc1nnc(Cc2cc(OC)c(OC)cc2S(=O)(=O)N(C)C)o1 | 420 (≈ 150 µg/mL) |

Each compound was assayed on Trichoderma viride (assay: Antifungal activity against Trichoderma viride IAM 5061 treated for 72 hrs followed by sub-cultivated for 5 days by serial dilution method). Details: not given.
Format: functional
In short: (§4)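 MFC obtained after the 72 h, 28 °C malt-broth microdilution (spore inoculum about 1.0 × 10^5 per well, compounds from 1 mg/ml DMSO). 2 µl was serially subcultured into 100 µl broth per well and incubated a further 5 days at 28 °C. MFC is the lowest concentration with no visible growth, taken as 99.5% killing of the original inoculum.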

| Structure (SMILES) | MFC [µM] |
| --- | --- |
| CNc1nnc(Cc2cc(OC)c(OC)cc2S(=O)(=O)N(C)C)o1 | 140 (≈ 49.9 µg/mL) |

Each compound was assayed on Micrococcus flavus (assay: Antibacterial activity against Micrococcus flavus ATCC 10240 treated for 24 hrs followed by sub-cultivated for 72 hrs by micro dilution method). Details: not given.
Format: functional
In short: as §3

| Structure (SMILES) | MBC [µM] |
| --- | --- |
| CNc1nnc(Cc2cc(OC)c(OC)cc2S(=O)(=O)N(C)C)o1 | 840 (≈ 299 µg/mL) |

What follows are compounds tested on Salmonella typhimurium (assay: Antibacterial activity against Salmonella Typhimurium ATCC 13311 after 24 hrs by micro dilution method). Details: Salmonella enterica, ATCC 13311, 24 h.
Format: functional, Salmonella enterica subsp. enterica serovar Typhimurium
In short: as §1

| Structure (SMILES) | MIC [µM] |
| --- | --- |
| CNc1nnc(Cc2cc(OC)c(OC)cc2S(=O)(=O)N(C)C)o1 | 420 (≈ 150 µg/mL) |

The compounds below were run on Aspergillus fumigatus (assay: Antifungal activity against Aspergillus fumigatus human isolate treated for 72 hrs followed by sub-cultivated for 5 days by serial dilution method). Details: not given.
Format: functional
In short: as §4

| Structure (SMILES) | MFC [µM] |
| --- | --- |
| CNc1nnc(Cc2cc(OC)c(OC)cc2S(=O)(=O)N(C)C)o1 | 280 (≈ 99.8 µg/mL) |

The compounds below were run on Aspergillus versicolor (assay: Antifungal activity against Aspergillus versicolor ATCC 11730 treated for 72 hrs followed by sub-cultivated for 5 days by serial dilution method). Details: not given.
Format: functional
In short: as §4

| Structure (SMILES) | MFC [µM] |
| --- | --- |
| CNc1nnc(Cc2cc(OC)c(OC)cc2S(=O)(=O)N(C)C)o1 | 450 (≈ 160 µg/mL) |

What follows are compounds tested on Pseudomonas aeruginosa (assay: Antibacterial activity against Pseudomonas aeruginosa ATCC 27853 after 24 hrs by micro dilution method). Details: ATCC 27853, 24 h.
Format: functional
In short: as §1

| Structure (SMILES) | MIC [µM] |
| --- | --- |
| CNc1nnc(Cc2cc(OC)c(OC)cc2S(=O)(=O)N(C)C)o1 | 420 (≈ 150 µg/mL) |

What follows are compounds tested on Micrococcus flavus (assay: Antibacterial activity against Micrococcus flavus ATCC 10240 after 24 hrs by micro dilution method). Details: ATCC 10240, 24 h.
Format: functional
In short: as §1

| Structure (SMILES) | MIC [µM] |
| --- | --- |
| CNc1nnc(Cc2cc(OC)c(OC)cc2S(=O)(=O)N(C)C)o1 | 560 (≈ 200 µg/mL) |

The compounds below were run on Listeria monocytogenes (assay: Antibacterial activity against Listeria monocytogenes NCTC 7973 treated for 24 hrs followed by sub-cultivated for 72 hrs by micro dilution method). Details: not given.
Format: functional
In short: as §3

| Structure (SMILES) | MBC [µM] |
| --- | --- |
| CNc1nnc(Cc2cc(OC)c(OC)cc2S(=O)(=O)N(C)C)o1 | 420 (≈ 150 µg/mL) |

Each compound was assayed on Talaromyces funiculosus (assay: Antifungal activity against Penicillium funiculosum ATCC 36839 after 72 hrs by serial dilution method). Details: ATCC 36839, 72 h.
Format: functional
In short: as §2

| Structure (SMILES) | MIC [µM] |
| --- | --- |
| CNc1nnc(Cc2cc(OC)c(OC)cc2S(=O)(=O)N(C)C)o1 | 140 (≈ 49.9 µg/mL) |

What follows are compounds tested on Listeria monocytogenes (assay: Antibacterial activity against Listeria monocytogenes NCTC 7973 after 24 hrs by micro dilution method). Details: NCTC 7973, 24 h.
Format: functional
In short: as §1

| Structure (SMILES) | MIC [µM] |
| --- | --- |
| CNc1nnc(Cc2cc(OC)c(OC)cc2S(=O)(=O)N(C)C)o1 | 420 (≈ 150 µg/mL) |

Each compound was assayed on Trichoderma viride (assay: Antifungal activity against Trichoderma viride IAM 5061 after 72 hrs by serial dilution method). Details: IAM 5061, 72 h.
Format: functional
In short: as §2

| Structure (SMILES) | MIC [µM] |
| --- | --- |
| CNc1nnc(Cc2cc(OC)c(OC)cc2S(=O)(=O)N(C)C)o1 | 30 (≈ 10.7 µg/mL) |

What follows are compounds tested on Bacillus cereus (assay: Antibacterial activity against Bacillus cereus clinical isolate treated for 24 hrs followed by sub-cultivated for 72 hrs by micro dilution method). Details: not given.
Format: functional
In short: as §3

| Structure (SMILES) | MBC [µM] |
| --- | --- |
| CNc1nnc(Cc2cc(OC)c(OC)cc2S(=O)(=O)N(C)C)o1 | 280 (≈ 99.8 µg/mL) |

These compounds were tested on Fulvia fulva (assay: Antifungal activity against Fulvia fulva treated for 72 hrs followed by sub-cultivated for 5 days by serial dilution method). Details: not given.
Format: functional
In short: as §4

| Structure (SMILES) | MFC [µM] |
| --- | --- |
| CNc1nnc(Cc2cc(OC)c(OC)cc2S(=O)(=O)N(C)C)o1 | 450 (≈ 160 µg/mL) |

What follows are compounds tested on Aspergillus flavus (assay: Antifungal activity against Aspergillus flavus ATCC 9643 treated for 72 hrs followed by sub-cultivated for 5 days by serial dilution method). Details: not given.
Format: functional
In short: as §4

| Structure (SMILES) | MFC [µM] |
| --- | --- |
| CNc1nnc(Cc2cc(OC)c(OC)cc2S(=O)(=O)N(C)C)o1 | 450 (≈ 160 µg/mL) |

The compounds below were run on Aspergillus niger (assay: Antifungal activity against Aspergillus niger ATCC 6275 treated for 72 hrs followed by sub-cultivated for 5 days by serial dilution method). Details: not given.
Format: functional
In short: as §4

| Structure (SMILES) | MFC [µM] |
| --- | --- |
| CNc1nnc(Cc2cc(OC)c(OC)cc2S(=O)(=O)N(C)C)o1 | 450 (≈ 160 µg/mL) |

These compounds were tested on Enterobacter cloacae (assay: Antibacterial activity against Enterobacter cloacae human isolate treated for 24 hrs followed by sub-cultivated for 72 hrs by micro dilution method). Details: not given.
Format: functional
In short: as §3

| Structure (SMILES) | MBC [µM] |
| --- | --- |
| CNc1nnc(Cc2cc(OC)c(OC)cc2S(=O)(=O)N(C)C)o1 | 840 (≈ 299 µg/mL) |

What follows are compounds tested on Penicillium ochrochloron (assay: Antifungal activity against Penicillium ochrochloron ATCC 9112 after 72 hrs by serial dilution method). Details: ATCC 9112, 72 h.
Format: functional
In short: as §2

| Structure (SMILES) | MIC [µM] |
| --- | --- |
| CNc1nnc(Cc2cc(OC)c(OC)cc2S(=O)(=O)N(C)C)o1 | 140 (≈ 49.9 µg/mL) |

Each compound was assayed on Aspergillus fumigatus (assay: Antifungal activity against Aspergillus fumigatus human isolate after 72 hrs by serial dilution method). Details: not given.
Format: functional
In short: as §2

| Structure (SMILES) | MIC [µM] |
| --- | --- |
| CNc1nnc(Cc2cc(OC)c(OC)cc2S(=O)(=O)N(C)C)o1 | 140 (≈ 49.9 µg/mL) |

Each compound was assayed on Salmonella typhimurium (assay: Antibacterial activity against Salmonella Typhimurium ATCC 13311 treated for 24 hrs followed by sub-cultivated for 72 hrs by micro dilution method). Details: Salmonella enterica.
Format: functional, Salmonella enterica subsp. enterica serovar Typhimurium
In short: as §3

| Structure (SMILES) | MBC [µM] |
| --- | --- |
| CNc1nnc(Cc2cc(OC)c(OC)cc2S(=O)(=O)N(C)C)o1 | 420 (≈ 150 µg/mL) |

The compounds below were run on Penicillium ochrochloron (assay: Antifungal activity against Penicillium ochrochloron ATCC 9112 treated for 72 hrs followed by sub-cultivated for 5 days by serial dilution method). Details: not given.
Format: functional
In short: as §4

| Structure (SMILES) | MFC [µM] |
| --- | --- |
| CNc1nnc(Cc2cc(OC)c(OC)cc2S(=O)(=O)N(C)C)o1 | 450 (≈ 160 µg/mL) |

These compounds were tested on Fulvia fulva (assay: Antifungal activity against Fulvia fulva after 72 hrs by serial dilution method). Details: not given.
Format: functional
In short: as §2

| Structure (SMILES) | MIC [µM] |
| --- | --- |
| CNc1nnc(Cc2cc(OC)c(OC)cc2S(=O)(=O)N(C)C)o1 | 280 (≈ 99.8 µg/mL) |

The compounds below were run on Talaromyces funiculosus (assay: Antifungal activity against Penicillium funiculosum ATCC 36839 treated for 72 hrs followed by sub-cultivated for 5 days by serial dilution method). Details: not given.
Format: functional
In short: as §4

| Structure (SMILES) | MFC [µM] |
| --- | --- |
| CNc1nnc(Cc2cc(OC)c(OC)cc2S(=O)(=O)N(C)C)o1 | 280 (≈ 99.8 µg/mL) |

The compounds below were run on Staphylococcus aureus (assay: Antibacterial activity against Staphylococcus aureus ATCC 6538 treated for 24 hrs followed by sub-cultivated for 72 hrs by micro dilution method). Details: not given.
Format: functional
In short: as §3

| Structure (SMILES) | MBC [µM] |
| --- | --- |
| CNc1nnc(Cc2cc(OC)c(OC)cc2S(=O)(=O)N(C)C)o1 | 280 (≈ 99.8 µg/mL) |

What follows are compounds tested on Bacillus cereus (assay: Antibacterial activity against Bacillus cereus clinical isolate after 24 hrs by micro dilution method). Details: not given.
Format: functional
In short: as §1

| Structure (SMILES) | MIC [µM] |
| --- | --- |
| CNc1nnc(Cc2cc(OC)c(OC)cc2S(=O)(=O)N(C)C)o1 | 280 (≈ 99.8 µg/mL) |

These compounds were tested on Pseudomonas aeruginosa (assay: Antibacterial activity against Pseudomonas aeruginosa ATCC 27853 treated for 24 hrs followed by sub-cultivated for 72 hrs by micro dilution method). Details: not given.
Format: functional
In short: as §3

| Structure (SMILES) | MBC [µM] |
| --- | --- |
| CNc1nnc(Cc2cc(OC)c(OC)cc2S(=O)(=O)N(C)C)o1 | 560 (≈ 200 µg/mL) |

Each compound was assayed on Escherichia coli (assay: Antibacterial activity against Escherichia coli ATCC 35210 after 24 hrs by micro dilution method). Details: ATCC 35210, 24 h.
Format: functional
In short: as §1

| Structure (SMILES) | MIC [µM] |
| --- | --- |
| CNc1nnc(Cc2cc(OC)c(OC)cc2S(=O)(=O)N(C)C)o1 | 280 (≈ 99.8 µg/mL) |

What follows are compounds tested on Aspergillus flavus (assay: Antifungal activity against Aspergillus flavus ATCC 9643 after 72 hrs by serial dilution method). Details: ATCC 9643, 72 h.
Format: functional
In short: as §2

| Structure (SMILES) | MIC [µM] |
| --- | --- |
| CNc1nnc(Cc2cc(OC)c(OC)cc2S(=O)(=O)N(C)C)o1 | 140 (≈ 49.9 µg/mL) |
